From ChEMBL document CHEMBL4359823, “Switching on the activity of 1,5-diaryl-pyrrole derivatives against drug-resistant ESKAPE bacteria: Structure-activity relationships and mode of action studies” (Eur J Med Chem, 2019)
In brackets after ≈: the same amount, converted by molar mass. Activity calls are given as the source filed them. The rule behind the calls is not given here.

Tests used:
Enterococcus faecalis [1] = experiment: Antibacterial activity against vancomycin resistant Enterococcus faecalis NCTC12204 measured after overnight incubation by microbroth dilution method; assay type: functional
Summary of the method: (§1)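 Microbroth dilution: DMSO stocks diluted in water, 2-fold series. Overnight TSB cultures back-diluted to OD 0.01 and mixed 1:1 with compound. Incubated overnight at 37 °C; MIC taken as lowest concentration without visible growth (<0.1 OD600). Run in duplicate; matching DMSO levels checked for effect on growth.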

Enterococcus faecalis [2] = experiment: Antibacterial activity against vancomycin resistant Enterococcus faecalis NCTC12201 measured after overnight incubation by microbroth dilution method; assay type: functional; summary of the method: as §1
Staphylococcus aureus [3] = experiment: Antibacterial activity against methicillin sensitive Staphylococcus aureus NCTC 6571 measured after overnight incubation by microbroth dilution method; assay type: functional; summary of the method: as §1
Staphylococcus aureus [4] = experiment: Antibacterial activity against methicillin resistant Staphylococcus aureus NCTC13616 measured after overnight incubation by microbroth dilution method; assay type: functional; summary of the method: as §1
Staphylococcus aureus [5] = experiment: Antibacterial activity against methicillin resistant Staphylococcus aureus NCTC13277 measured after overnight incubation by microbroth dilution method; assay type: functional; summary of the method: as §1
Enterococcus faecalis [6] = experiment: Antibacterial activity against vancomycin sensitive Enterococcus faecalis NCTC775 measured after overnight incubation by microbroth dilution method; assay type: functional; summary of the method: as §1
Klebsiella pneumoniae [7] = experiment: Antibacterial activity against Klebsiella pneumoniae NCTC13368 measured after overnight incubation by microbroth dilution method; assay type: functional
Summary of the method: (§2)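 Microbroth dilution MIC. Compound DMSO stocks were diluted in water as a 2-fold series. Overnight TSB cultures were back-diluted to OD 0.01 and mixed 1:1 with compound. Plates were incubated overnight at 37 °C. MIC was the lowest concentration without visible growth (<0.1 OD600), run in duplicate.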

Klebsiella pneumoniae [8] = experiment: Antibacterial activity against Klebsiella pneumoniae M6 measured after overnight incubation by microbroth dilution method; assay type: functional; summary of the method: as §2
Acinetobacter baumannii [9] = experiment: Antibacterial activity against Acinetobacter baumannii AYE measured after overnight incubation by microbroth dilution method; assay type: functional; summary of the method: as §2
Acinetobacter baumannii [10] = experiment: Antibacterial activity against Acinetobacter baumannii ATCC 17978 measured after overnight incubation by microbroth dilution method; assay type: functional; summary of the method: as §2
Pseudomonas aeruginosa [11] = experiment: Antibacterial activity against Pseudomonas aeruginosa PAO1 measured after overnight incubation by microbroth dilution method; assay type: functional; summary of the method: as §2
Pseudomonas aeruginosa [12] = experiment: Antibacterial activity against Pseudomonas aeruginosa NCTC13437 measured after overnight incubation by microbroth dilution method; assay type: functional; summary of the method: as §2
Escherichia coli [13] = experiment: Antibacterial activity against Escherichia coli NCTC12923 measured after overnight incubation by microbroth dilution method; assay type: functional; summary of the method: as §2
HEK293 = experiment: Cytotoxicity again human HEK293 cells measured after 24 hrs by XTT assay; assay type: cell-based; details: HEK293, 24 h
Summary of the method: (§3)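 Cells were grown in EMEM with glutamine, 10% FBS and non-essential amino acids at 37 °C, 10% CO2. Seeding was 1 x 10^5 cells/mL (HEK293) or 4 x 10^4 cells/mL (HeLa), then 24 h adherence. Doubling compound dilutions were applied for 24 h. XTT/PMS was added for 4 h in the dark, with absorbance read at 450 nm. Untreated cells were the 100% control and water-treated cells the 0% control; IC50 was fitted.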

HeLa = experiment: Cytotoxicity again human HeLa cells measured after 24 hrs by XTT assay; assay type: cell-based; summary of the method: as §3
Klebsiella pneumoniae [14] = experiment: Antibacterial activity against Klebsiella pneumoniae NCTC13368 measured after overnight incubation in presence of polymyxin B nonapeptide by microbroth dilution method; assay type: functional
Klebsiella pneumoniae [15] = experiment: Antibacterial activity against Klebsiella pneumoniae M6 measured after overnight incubation in presence of polymyxin B nonapeptide by microbroth dilution method; assay type: functional
Acinetobacter baumannii [16] = experiment: Antibacterial activity against Acinetobacter baumannii AYE measured after overnight incubation in presence of polymyxin B nonapeptide by microbroth dilution method; assay type: functional
Acinetobacter baumannii [17] = experiment: Antibacterial activity against Acinetobacter baumannii ATCC 17978 measured after overnight incubation in presence of polymyxin B nonapeptide by microbroth dilution method; assay type: functional
Pseudomonas aeruginosa [18] = experiment: Antibacterial activity against Pseudomonas aeruginosa PAO1 measured after overnight incubation in presence of polymyxin B nonapeptide by microbroth dilution method; assay type: functional
Pseudomonas aeruginosa [19] = experiment: Antibacterial activity against Pseudomonas aeruginosa NCTC13437 measured after overnight incubation in presence of polymyxin B nonapeptide by microbroth dilution method; assay type: functional
Escherichia coli [20] = experiment: Antibacterial activity against Escherichia coli NCTC12923 measured after overnight incubation in presence of polymyxin B nonapeptide by microbroth dilution method; assay type: functional
Klebsiella pneumoniae [21] = experiment: Antibacterial activity against Klebsiella pneumoniae NCTC13368 measured after overnight incubation in presence of phenylalanine arginine beta-naphthylamide by microbroth dilution method; assay type: functional; summary of the method: as §2
Klebsiella pneumoniae [22] = experiment: Antibacterial activity against Klebsiella pneumoniae M6 measured after overnight incubation in presence of phenylalanine arginine beta-naphthylamide by microbroth dilution method; assay type: functional; summary of the method: as §2
Acinetobacter baumannii [23] = experiment: Antibacterial activity against Acinetobacter baumannii AYE measured after overnight incubation in presence of phenylalanine arginine beta-naphthylamide by microbroth dilution method; assay type: functional; summary of the method: as §2
Acinetobacter baumannii [24] = experiment: Antibacterial activity against Acinetobacter baumannii ATCC 17978 measured after overnight incubation in presence of phenylalanine arginine beta-naphthylamide by microbroth dilution method; assay type: functional; summary of the method: as §2
Pseudomonas aeruginosa [25] = experiment: Antibacterial activity against Pseudomonas aeruginosa PAO1 measured after overnight incubation in presence of phenylalanine arginine beta-naphthylamide by microbroth dilution method; assay type: functional; summary of the method: as §2
Pseudomonas aeruginosa [26] = experiment: Antibacterial activity against Pseudomonas aeruginosa NCTC13437 measured after overnight incubation in presence of phenylalanine arginine beta-naphthylamide by microbroth dilution method; assay type: functional; summary of the method: as §2
Escherichia coli [27] = experiment: Antibacterial activity against Escherichia coli NCTC12923 measured after overnight incubation in presence of phenylalanine arginine beta-naphthylamide by microbroth dilution method; assay type: functional; summary of the method: as §2
Staphylococcus aureus [28] = experiment: Bactericidal activity against methicillin resistant Staphylococcus aureus NCTC13616 at 4 times MIC measured at 0 to 24 hrs by time kill assay; assay type: functional, organism-based
Summary of the method: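 Overnight cultures back-diluted to OD 0.01 in glass universals, compound added at 4 x MIC, 37 °C with shaking at 200 rpm. Sampled at 0, 2, 4, 6 and 24 h; CFU/mL counted by Miles-Misra; untreated control included.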

DNA gyrase = DNA gyrase (Staphylococcus aureus, UniProt P0A0K8+P20831, S84L); experiment: Inhibition of Staphylococcus aureus DNA gyrase S84L mutant; assay type: protein-complex assay
Staphylococcus aureus [29] = experiment: Antibacterial activity against Staphylococcus aureus NCTC13616 assessed as generation of drug resistance at 2 times MIC measured after 48 hrs by agar-based microbroth dilution method; assay type: functional
Summary of the method: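 Agar method: exponentially growing bacteria, in known numbers, plated on agar with doubling compound concentrations at and above the MIC; incubated 48 hours. Colonies growing above the MIC were picked and re-tested by microbroth MIC for raised resistance. Resistance frequency reported at 2xMIC.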

Enterococcus faecalis [30] = experiment: Bacteriostatic activity against vancomycin resistant Enterococcus feacalis NCTC12204 at 4 times MIC measured at 0 to 24 hrs by time kill assay
Enterococcus faecium = experiment: Antibacterial activity against Enterococcus faecium NCTC12204 assessed as generation of drug resistance at 2 times MIC measured after 48 hrs by agar-based microbroth dilution method
[31] = Inhibition of Staphylococcus aureus DNA gyrase subunit A2B2 using relaxed pBR322 DNA as substrate measured after 30 mins in presence of ATP by ethidium bromide-based gel electrophoresis
Summary of the method: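 Supercoiling assay with S. aureus wild-type or S84L gyrase and relaxed pBR322, with or without varying compound, at 37 °C for 30 min. The reaction was stopped with STEB and extracted with chloroform:isoamyl alcohol (24:1). The aqueous phase was run on a 1% agarose gel and the supercoiled band quantified. IC50 came from at least three independent replicates.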

Staphylococcus aureus [32] = experiment: Bacteriostatic activity against methicillin resistant Staphylococcus aureus NCTC13616 at 4 times MIC measured at 0 to 24 hrs by time kill assay

SMILES | MIC (Enterococcus faecalis [1]) | MIC (Enterococcus faecalis [2]) | MIC (Staphylococcus aureus [3]) | MIC (Staphylococcus aureus [4]) | MIC (Staphylococcus aureus [5]) | MIC (Enterococcus faecalis [6]) | MIC (Klebsiella pneumoniae [7]) | MIC (Klebsiella pneumoniae [8]) | MIC (Acinetobacter baumannii [9]) | MIC (Acinetobacter baumannii [10]) | MIC (Pseudomonas aeruginosa [11]) | MIC (Pseudomonas aeruginosa [12]) | MIC (Escherichia coli [13]) | IC50 (HEK293) | IC50 (HeLa) | MIC (Klebsiella pneumoniae [14]) | MIC (Klebsiella pneumoniae [15]) | MIC (Acinetobacter baumannii [16]) | MIC (Acinetobacter baumannii [17]) | MIC (Pseudomonas aeruginosa [18]) | other results
Cc1c(CNC2CCCCC2)cc(-c2ccc(C(C)C)cc2)n1-c1ccc(Cl)cc1 | 2 µg/mL (≈ 4.75 µM) | 4 µg/mL (≈ 9.5 µM) | 4 µg/mL (≈ 9.5 µM) | 4 µg/mL (≈ 9.5 µM) | 4 µg/mL (≈ 9.5 µM) | 4 µg/mL (≈ 9.5 µM) | > 128 µg/mL | > 128 µg/mL | > 128 µg/mL | 32 µg/mL (≈ 76 µM) | > 128 µg/mL | > 128 µg/mL | > 128 µg/mL | 2.4 to 3 µg/mL (≈ 5.7 to 7.13 µM) | 2.4 to 3 µg/mL (≈ 5.7 to 7.13 µM) | > 128 µg/mL | 128 µg/mL | 8 µg/mL | 2 µg/mL | 8 µg/mL | MIC (Pseudomonas aeruginosa [19]): 32 µg/mL; MIC (Escherichia coli [20]): 2 µg/mL; MIC (Klebsiella pneumoniae [21]): > 128 µg/mL; MIC (Klebsiella pneumoniae [22]): > 128 µg/mL; MIC (Acinetobacter baumannii [23]): 8 µg/mL; MIC (Acinetobacter baumannii [24]): 8 µg/mL; MIC (Pseudomonas aeruginosa [25]): > 128 µg/mL; MIC (Pseudomonas aeruginosa [26]): > 128 µg/mL; MIC (Escherichia coli [27]): 16 µg/mL; Activity (Staphylococcus aureus [28]): Active; IC50 (DNA gyrase): 69.1 µM; Activity (Staphylococcus aureus [29]): <7.6e-08; Activity (Enterococcus faecalis [30]): Active; Activity (Enterococcus faecium): <9.4e-08
Cc1c(CNC2CCCCCC2)cc(-c2ccc(Cl)cc2)n1-c1ccc(C(C)C)cc1 | 2 µg/mL (≈ 4.6 µM) | 2 µg/mL (≈ 4.6 µM) | 4 µg/mL (≈ 9.19 µM) | 4 µg/mL (≈ 9.19 µM) | 4 µg/mL (≈ 9.19 µM) | 2 µg/mL (≈ 4.6 µM) | > 128 µg/mL | > 128 µg/mL | > 128 µg/mL | 32 µg/mL (≈ 73.6 µM) | > 128 µg/mL | > 128 µg/mL | > 128 µg/mL | 1.95 to 2.83 µg/mL (≈ 4.48 to 6.5 µM) | 1.95 to 2.83 µg/mL (≈ 4.48 to 6.5 µM) | > 128 µg/mL | > 128 µg/mL | 4 µg/mL | 2 µg/mL | 16 µg/mL | MIC (Pseudomonas aeruginosa [19]): 16 µg/mL; MIC (Escherichia coli [20]): 2 µg/mL; MIC (Klebsiella pneumoniae [21]): > 128 µg/mL; MIC (Klebsiella pneumoniae [22]): > 128 µg/mL; MIC (Acinetobacter baumannii [23]): 4 µg/mL; MIC (Acinetobacter baumannii [24]): 4 µg/mL; MIC (Pseudomonas aeruginosa [25]): 128 µg/mL; MIC (Pseudomonas aeruginosa [26]): > 128 µg/mL; MIC (Escherichia coli [27]): 8 µg/mL; IC50 [31]: 15.49 µg/mL; IC50 (DNA gyrase): 43.7 µM; Activity (Staphylococcus aureus [29]): <7.6e-08; Activity (Enterococcus faecalis [30]): Active; Activity (Staphylococcus aureus [32]): Active; Activity (Enterococcus faecium): <9.4e-08
